Results taken from ChEMBL document CHEMBL5257157, “Biological evaluation of novel amidino substituted coumarin-benzazole hybrids as promising therapeutic agents” (RSC Med Chem, 2023).

Columns and labels:
[1] = Cytotoxicity against human HEL 299 cells assessed as inhibition of cell growth incubated for 72 hrs by CellTiter96 Aqueous One Solution cell proliferation assay; format: toxicity, cell-based
[2] = tested on: Human alphaherpesvirus 1; assay: Antiviral activity against HSV-1 KOS infected in human HEL 299 cells assessed as inhibition of virus-induced cytopathogenic effect incubated for 3 to 7 days by MTS assay; format: functional, organism-based; settings: Human alphaherpesvirus 1, KOS
[3] = tested on: Huh-7; assay: Cytotoxicity against human Huh-7 cells assessed as inhibition of cell growth incubated for 72 hrs by CellTiter96 Aqueous One Solution cell proliferation assay; format: functional
[4] = tested on: Human coronavirus 229E; assay: Antiviral activity against HCoV-229E infected in human HEL 299 cells assessed as inhibition of virus-induced cytopathogenic effect incubated for 3 to 7 days by MTS assay; format: functional, organism-based
[5] = tested on: Human coronavirus OC43; assay: Antiviral activity against HCoV-OC43 infected in human HEL 299 cells assessed as inhibition of virus-induced cytopathogenic effect incubated for 3 to 7 days by MTS assay; format: functional, organism-based; settings: Betacoronavirus 1, HEL 299
[6] = Antiviral activity against HCoV-NL63 infected in human Huh-7 cells assessed as inhibition of virus-induced cytopathogenic effect incubated for 3 to 7 days by MTS assay; format: functional, cell-based; settings: Human coronavirus NL63, Huh-7
[7] = tested on: Respiratory syncytial virus; assay: Antiviral activity against RSV infected in human HEL 299 cells assessed as inhibition of virus-induced cytopathogenic effect incubated for 3 to 7 days by MTS assay; format: functional, organism-based
[8] = tested on: Yellow fever virus; assay: Antiviral activity against Yellow fever virus 17D infected in human Huh-7 cells assessed as inhibition of virus-induced cytopathogenic effect incubated for 3 to 7 days by MTS assay; format: functional, organism-based
[9] = tested on: Zika virus; assay: Antiviral activity against Zika virus Mr776 infected in human Huh-7 cells assessed as inhibition of virus-induced cytopathogenic effect incubated for 3 to 7 days by MTS assay; format: functional, organism-based; settings: Mr776, Huh-7
[10] = tested on: Sindbis virus; assay: Antiviral activity against Sindbis virus infected in human Huh-7 cells assessed as inhibition of virus-induced cytopathogenic effect incubated for 3 to 7 days by MTS assay; format: functional, organism-based
[11] = Cytotoxicity against dog MDCK cells assessed as inhibition of cell growth incubated for 72 hrs by CellTiter96 Aqueous One Solution cell proliferation assay; format: toxicity, cell-based, Canis lupus familiaris
[12] = tested on: Influenza A virus; assay: Antiviral activity against influenza virus H1N1 infected in dog MDCK cells assessed as inhibition of virus-induced cytopathogenic effect incubated for 3 to 7 days by MTS assay; format: functional, organism-based
[13] = tested on: Influenza A virus; assay: Antiviral activity against influenza virus H3N2 infected in dog MDCK cells assessed as inhibition of virus-induced cytopathogenic effect incubated for 3 to 7 days by MTS assay; format: functional, organism-based
[14] = tested on: Influenza B virus; assay: Antiviral activity against influenza B virus infected in dog MDCK cells assessed as inhibition of virus-induced cytopathogenic effect incubated for 3 to 7 days by MTS assay; format: functional, organism-based
[15] = Antioxidant activity assessed as ABTS radical scavenging activity incubated for 5 mins by absorbance based microplate reader analysis; format: functional
In short: (§1)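 Pure compounds tested in three colorimetric antioxidant assays, each run alongside the reference BHT. […] ABTS: direct reaction with ABTS•+ radical cation, reported as IC50. DPPH: scavenging of the stable DPPH radical by proton or electron donation, reported as IC50. FRAP: reducing power, expressed as mmolFe2+/mmolC.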

[16] = Antioxidant activity assessed as DPPH radical scavenging activity incubated for 5 mins by absorbance based microplate reader analysis; format: functional; in short: as §1
[17] = Antioxidant activity assessed as reduction of Fe3+ complex to Fe2+ analogue by measuring mmolFe2+/mmolc by FRAP assay; format: functional; in short: as §1
[18] = tested on: LN-229; assay: Antiproliferative activity against human LN-229 cells assessed as inhibition of cell growth incubated for 72 hrs by CellTiter96 Aqueous One Solution cell proliferation assay; format: functional, cell-based; settings: LN-229, 72 h
[19] = tested on: CAPAN-1; assay: Antiproliferative activity against human CAPAN-1 cells assessed as inhibition of cell growth incubated for 72 hrs by CellTiter96 Aqueous One Solution cell proliferation assay; format: functional, cell-based; settings: CAPAN-1, 72 h
[20] = tested on: NCI-H460; assay: Antiproliferative activity against human NCI-H460 cells assessed as inhibition of cell growth incubated for 72 hrs by CellTiter96 Aqueous One Solution cell proliferation assay; format: functional, cell-based; settings: NCI-H460, 72 h
[21] = Antiproliferative activity against human DND41 cells assessed as inhibition of cell growth incubated for 72 hrs by CellTiter96 Aqueous One Solution cell proliferation assay; format: functional, cell-based; settings: DND41, 72 h
[22] = tested on: HL-60; assay: Antiproliferative activity against human HL-60 cells assessed as inhibition of cell growth incubated for 72 hrs by CellTiter96 Aqueous One Solution cell proliferation assay; format: functional, cell-based; settings: HL-60, 72 h
[23] = tested on: K562; assay: Antiproliferative activity against human K562 cells assessed as inhibition of cell growth incubated for 72 hrs by CellTiter96 Aqueous One Solution cell proliferation assay; format: functional, cell-based; settings: K562, 72 h
[24] = tested on: Z-138; assay: Antiproliferative activity against human Z138 cells assessed as inhibition of cell growth incubated for 72 hrs by CellTiter96 Aqueous One Solution cell proliferation assay; format: functional, cell-based; settings: Z-138, 72 h

| SMILES | CC50 at 72 h [1] [µM] | EC50 [2] [µM] | CC50 [3] [µM] | EC50 [4] [µM] | EC50 [5] [µM] | EC50 [6] [µM] | EC50 [7] [µM] | EC50 [8] [µM] | EC50 [9] [µM] | EC50 [10] [µM] | CC50 at 72 h [11] [µM] | EC50 [12] [µM] | EC50 [13] [µM] | EC50 [14] [µM] | IC50 [15] [µM] | IC50 [16] [µM] | IC50 [18] [µM] | IC50 [19] [µM] | IC50 [20] [µM] | IC50 [21] [µM] | further results |
| --- | --- | --- | --- | --- | --- | --- | --- | --- | --- | --- | --- | --- | --- | --- | --- | --- | --- | --- | --- | --- | --- |
| O=c1[nH]c(=O)n([C@H]2C[C@H](O)[C@@H](CO)O2)cc1/C=C/Br [BRIVUDINE] | > 100 | 0.05 |  |  |  |  |  |  |  |  |  |  |  |  |  |  |  |  |  |  |  |
| CCC(CC)COC(=O)[C@H](C)N[P@](=O)(OC[C@H]1O[C@@](C#N)(c2ccc3c(N)ncnn23)[C@H](O)[C@@H]1O)Oc1ccccc1 [REMDESIVIR] | > 10 |  | > 10 | 0.06 | 0.06 | 0.03 | 0.03 | 6.2 | 0.7 | > 10 |  |  |  |  |  |  |  |  |  |  |  |
| O=c1oc2ccc(Br)cc2c(Cl)c1-c1nc2cc(C3=NCCN3)ccc2[nH]1 | 51.6 | > 100 | 2.3 | > 100 | > 100 | > 100 | > 100 | > 100 | > 100 | > 100 | 59 | 16.2 | > 100 | > 100 | 260 | 130 | 40.9 | 29.9 | > 100 | 6.2 | Activity [17]: 130 mmol/mmol; IC50 [22]: 49.6 µM; IC50 [23]: 9.7 µM; IC50 [24]: 6.4 µM |
| CCN(CC)c1ccc2cc(-c3nc4cc(C5=NCCCN5)ccc4[nH]3)c(=O)oc2c1 | > 100 | > 100 | > 100 | > 100 | > 100 | > 100 | 73.3 | 72.6 | 77.7 | > 100 | 43.4 | > 100 | > 100 | > 100 | 110 | 610 | 97 | 66.7 | > 100 | 10.8 | Activity [17]: 28.8 mmol/mmol; IC50 [22]: 63.8 µM; IC50 [23]: 63.5 µM; IC50 [24]: 67.3 µM |
| NC(=O)c1ncn([C@@H]2O[C@H](CO)[C@@H](O)[C@H]2O)n1 [RIBAVIRIN] | > 250 |  | 8.9 | 82.6 |  | > 250 | 10.8 | > 250 | > 250 |  | 67 | 10.5 | 4 | 2.8 |  |  |  |  |  |  |  |
| O=c1oc2ccc(Br)cc2c(Cl)c1-c1nc2cc(C3=NCCCN3)ccc2[nH]1 | > 100 | > 100 | > 100 | > 100 | 78 | > 100 | 73.5 | 11.2 | 9.4 | 59 | > 100 | 43.8 | 51 | 9 | 360 | 110 | > 100 | 54.2 | > 100 | 49.2 | Activity [17]: 95.1 mmol/mmol; IC50 [22]: > 100 µM; IC50 [23]: 59.5 µM; IC50 [24]: 52.1 µM |
| COc1cc([C@@H]2c3cc4c(cc3[C@@H](O[C@@H]3O[C@@H]5CO[C@@H](C)O[C@H]5[C@H](O)[C@H]3O)[C@H]3COC(=O)[C@H]23)OCO4)cc(OC)c1O [ETOPOSIDE] |  |  |  |  |  |  |  |  |  |  |  |  |  |  |  |  | 0.43 | 1.45 | 3.65 | 2.8 | IC50 [22]: 0.42 µM; IC50 [23]: 1.77 µM; IC50 [24]: 0.85 µM |
| Cc1cc(C(C)(C)C)c(O)c(C(C)(C)C)c1 [BUTYLATED HYDROXYTOLUENE] |  |  |  |  |  |  |  |  |  |  |  |  |  |  | 180 | 25 |  |  |  |  |  |
